# Assay outcomes: PubChem, several laboratories
# GRK2 inh: compounds blocking aptamer binding on GRK2 – biochemical, human GRK2, bead flow cytometry, HTS, primary screen; Beta-adrenergic receptor kinase 1 (Homo sapiens), P25098; FAM-aptamer displacement from GRK2; inhibition of aptamer binding, % at 10 µM; 330,000 compounds, 0.59% hits;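 active = inhibition of aptamer binding above 40%, roughly 3 SD of noise, on plates passing a quality check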;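 also: median bead fluorescence of bound FAM aptamer so fluorescent compounds give negative values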
# aDG glyco act: activators of alpha-DG glycosylation, primary screen, uHTS, Pro5-aDG cells, AlphaScreen; alpha-DG glycosylation AlphaScreen (IIH6); 0% Pro5, 100% B10-LARGE cell signal; activation, % at 10 µM; 360,000 compounds, 0.22% hits;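 active = activation of at least 8% versus controls, or a plate z-score of at least 8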;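 also: Pro5 are CHO cells carrying HIG-tagged alpha-DG that lacks glycosylation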
# proCasp7 act: procaspase-7 activators, primary screen, counter-screen for procaspase-3 activator project, biochemical, absorbance, HTS, human; Caspase-7 (Homo sapiens), P55210; 330,000 compounds, 0.093% hits; recombinant procaspase-7, Ac-DEVD-pNA absorbance 405 nm; D23A/D198A/D206A triple mutant, cannot self-cleave; scale: DMSO 0, 5 µM enzyme 100; activation, % at 8.5 µM;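 active = percent activation above the screen-wide mean plus 3 SD, cut at about 25% in these data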
# Target sequence (P55210 whole entry D23A/D198A/D206A): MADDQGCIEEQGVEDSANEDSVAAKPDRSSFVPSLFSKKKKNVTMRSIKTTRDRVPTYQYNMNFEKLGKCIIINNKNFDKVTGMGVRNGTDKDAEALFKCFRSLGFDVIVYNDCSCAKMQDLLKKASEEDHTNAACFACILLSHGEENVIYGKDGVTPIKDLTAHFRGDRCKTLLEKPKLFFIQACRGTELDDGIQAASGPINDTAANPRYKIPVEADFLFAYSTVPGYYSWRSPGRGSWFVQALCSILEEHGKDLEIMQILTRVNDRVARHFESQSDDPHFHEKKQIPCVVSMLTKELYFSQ
#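 Test system: Procaspase-7 triple mutant (PC-7 D3A). Also added: Ac-DEVD-pNA substrate, 400 µM as added. Schedule: 1 h enzyme–compound preincubation and 2 h substrate reaction, both 25 °C. Signal: p-Nitroaniline absorbance at 405 nm, read at 0 and 120 min. Control set: low DMSO alone, high DMSO plus 5 µM PC-7.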
# CaV13 FRET inh: Disruptors of the CACNA1D IQ motif to Ca2+-dependent inactivation inhibitor domain association, primary screening, Förster resonance energy transfer in intact living …; HEK cells, CFP/YFP FRET ICDI-IQ, plate reader, 10 min; percent FRET-ratio fall versus neutral wells; inhibition, % at 12.3 µM; 340,000 compounds, 0.098% hits; AID 743397;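 active = mean replicate inhibition of at least 30% and at least 1% of replicates passing that level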
# T cell modulator: modulators of CD8 T cell-vesicle binding, primary screen, mouse 2C CD8+ T cells, flow cytometry. 2C CD8+ T cell-vesicle binding; hits give low values. response (vesicle binding), % at 7 µM. 330,000 compounds, 0.068% hits. AID 2052, 2009;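 active = response, share of CD8 T cells binding vesicles, and their 90th percentile fluorescence all below set limits, cut at about 80% in these data, passing the limit was not always enough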;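 also: values below 100% mean blocked vesicle binding to the CD8+ T cells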
#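 material = purified 2C TCR transgenic mouse naive CD8+ T cells | controls = Unloaded micro-vesicles (low), QL9 vesicles with 0.7% DMSO (high) | detection = cytometric PE anti-B7-1 and Alexa647 anti-CD8 signals after 1% paraformaldehyde fixation | incubation = binding step 1.5 h, 37 °C, antibody labelling 20 min, ice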
# procasp3 activ: activators of human procaspase-3 D3A mutant, primary screen, biochemical, absorbance, PC-3 D3A mutant, single concentration; Caspase-3 (Homo sapiens), P42574; recombinant procaspase-3 D3A, Ac-DEVD-pNA absorbance 405 nm; activation, % at 8.5 µM; 330,000 compounds, 0.11% hits; AID 463141, 2010;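 active = activation above the mean of all tested compounds plus 3 SD, cut at about 21% in these data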
#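 Assay system: Autoprocessing-dead procaspase-3 D3A mutant enzyme; also added: Ac-DEVD-pNA; doses: one concentration, 8.5 µM nominal, 0.8% DMSO; times: 1 h compound preincubation, 2 h substrate hydrolysis at 25 °C; technique: 405 nm absorbance of p-nitroaniline, reads at 0 and 120 min; measure: % activation between DMSO and enzyme-spiked controls; repeats: single replicate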
# GRK2 inh confirm: GRK2 aptamer-displacing inhibitors, retest, confirmation, biochemical, cherry pick 1, bead flow cytometry; shares compounds with GRK2 inh; bead-bound GRK2, FAM-aptamer displacement; aptamer displacement, % at 10 µM; 2,000 compounds, 4% hits; AID 504451, 2011;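 active = aptamer displacement above 40%, near three times the noise of non-fluorescent compounds, on plates passing quality checks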;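 also: negative values mostly reflect intrinsic compound fluorescence rather than true enhancement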
# Aptamer quench: counter-screen for GRK2 aptamer inhibitors: fluorescent aptamer quenchers; shares compounds with GRK2 inh; Fluorescent RNA aptamer beads, quenching, flow cytometry; hits give high values; 110 tested, under 10 active; fluorescence change (kMESF span), kMESF (test concentration not listed); AID 504521;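 active = compounds whose bead fluorescence drops by more than 37 kMESF across the dose range, marking them as dye quenchers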
# FAM quench CP1: quenches fluorescent RNA aptamer, GRK2 hit artifact; shares compounds with GRK2 inh; Carboxyfluorescein RNA aptamer on beads, flow cytometry quenching; hits give low values; fluorescence response (% of DMSO), % at 10 µM; 2,000 tested, under 10 active; AID 504580;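 active = compounds that quench the bead-bound fluorescent RNA probe, cutting fluorescence to under half of the solvent control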;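 also: counterscreen run without GRK2 so only probe quenching by compound is measured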
# Numbers stand for hits; n = inactive; x = not tested or not shown. Only some compounds are listed: those with a hit (about 1.1% of all), similar ones and a draw of the others.
SMILES,GRK2 inh,aDG glyco act,proCasp7 act,CaV13 FRET inh,T cell modulator,procasp3 activ,GRK2 inh confirm,FAM quench CP1,others
Cc1ccc(C(=O)Cc2nc3ccccc3[nH]2)cc1,n,n,n,n,n,n,x,x,
NS(=O)(=O)c1ccc2nc(NC(=O)c3ccc(Br)o3)sc2c1,54,n,n,n,n,n,n,n,
CC(C)Cn1c(CCCNC(=O)c2ccco2)nc2ccccc21,n,n,n,n,n,n,x,x,
N#Cc1ccncc1S(=O)c1ccc(Cl)cc1 (stereo not drawn),n,n,n,n,n,n,x,x,
CCOC(=O)CC(NS(=O)(=O)c1ccc2[nH]cc(C(=O)O)c(=O)c2c1)c1ccc(OCC)c(OC)c1 (stereo not drawn),89,n,n,n,n,n,70,n,Aptamer quench=n
CCCc1c(C)[nH]c2ccc(NC(C)=O)cc2c1=O,74.0,n,n,x,n,n,n,n,
CC1CC(C)CN(S(=O)(=O)N2CCCC(C(=O)NCc3ccccc3Cl)C2)C1 (stereo not drawn),n,n,n,n,n,n,n,n,
O=C(CS(=O)(=O)c1ccccc1)Nc1nc2ccccc2s1,n,n,n,n,n,n,x,x,
COc1ccc(CCNCc2ccc(OCc3ccccc3)cc2)cc1,58,n,n,n,n,n,n,n,
COC(=O)C1=C(C)N(Cc2ccc(Br)cc2)C(=S)NC1c1ccccc1 (stereo not drawn),x,x,x,n,x,x,x,x,
O=C(N/N=C/c1cc([N+](=O)[O-])ccc1N1CCCCCC1)c1ccccn1,84,n,n,n,n,n,n,n,
O=C(O)c1ccc(Nc2nc3ccccc3nc2NS(=O)(=O)c2cccs2)cc1,94,n,n,n,n,n,n,n,
COC(=O)c1ccc(S(=O)(=O)NCc2ccco2)o1,47,n,n,n,n,n,n,n,
COc1ccc2c(c1)[C@@]1(OCCC=C[C@H]1C)C(=O)N2CC1CC1,x,x,x,n,x,x,x,x,
CCCCc1c(-c2ccccc2OC)ncn1Cc1ccc(OC)c(Cl)c1,x,x,x,n,x,x,x,x,
CCN1CCCC1CNC(=O)C(=O)NC (stereo not drawn),n,n,n,n,n,n,x,x,
CCCc1cc2c(OC)ccc(O)c2c(=O)n1C,x,x,x,n,x,x,x,x,
CSc1ccccc1C(=O)Nc1cccc(C)c1,97.0,n,n,n,n,n,n,n,
CS(=O)(=O)Nc1cccc(C2=NN(C(=O)c3cccc([N+](=O)[O-])c3)C(c3cccs3)C2)c1 (stereo not drawn),n,n,n,n,n,n,x,x,
O=C(COC(=O)Cc1ccc(Cl)c(Cl)c1)NCc1ccco1,n,n,n,n,n,n,n,n,
CC/C(=N\NC(=S)Nc1ccc(OC)cc1)c1ccc(OC(F)F)cc1,n,n,n,n,n,n,x,x,
O=[N+]([O-])c1cc(-c2nc(-c3ccncc3)no2)ccc1Cl,n,n,n,n,n,n,x,x,
